From ChEMBL document CHEMBL1123850, “Estrogenic affinity labels: synthesis, irreversible receptor binding, and bioactivity of aziridine-substituted hexestrol derivatives” (J Med Chem, 1987)
The source made the active and inactive calls. The calls are words filed in the database; no cut-off is given here.

How the values were obtained:
[1] = molecular target: T1, Estrogen receptor (Ovis aries) (UniProt P49885+Q9TU15); assay: Time dependent irreversible binding to estrogen receptor by inactivation-exchange assay; Good; assay type: protein assay
[2] = system: MCF7; assay: Effect on 10e-9 M estradiol stimulation of MCF-7 cell proliferation at 3E-7M: Weak antagonistic; assay type: functional, cell-based; conditions: Homo sapiens, filed as antagonist
[3] = molecular target: T1, Estrogen receptor (Ovis aries); assay: Time dependent irreversible binding to estrogen receptor by inactivation-exchange assay; No; assay type: protein assay
[4] = system: MCF7; assay: Effect on 10e-9 M estradiol stimulation of MCF-7 cell proliferation at 4x10E-8M; Agonist; assay type: functional, cell-based; conditions: Homo sapiens, filed as agonist
[5] = molecular target: T1, Estrogen receptor (Ovis aries); assay: Time dependent irreversible binding to estrogen receptor by inactivation-exchange assay; Weak; assay type: protein assay
[6] = system: MCF7; assay: Effect on 10e-9 M estradiol stimulation of MCF-7 cell proliferation at 3x10E-7M; potent agonistic; assay type: functional, cell-based; conditions: Homo sapiens, filed as agonist
[7] = system: MCF7; assay: Effect on 10e-9 M estradiol stimulation of MCF-7 cell proliferation at 4x10E-8M; Agonistic; assay type: functional, cell-based; conditions: Homo sapiens, filed as agonist
Outline: (§1)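 MCF-7 human breast cancer cells kept 1 week in phenol red-free IMEM with 5% charcoal dextran-treated calf serum, then seeded at ca. 0.5 x 10^5 cells/flask. Next day switched to phenol red- and insulin-free medium holding compound, estradiol (10^-9 M), hydroxytamoxifen or 0.1% ethanol vehicle, renewed every 48 h. Cells counted after 8 days. Agonism is growth relative to estradiol; antagonism is suppression of estradiol-stimulated growth.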

[8] = system: MCF7; assay: Effect on 10e-9 M estradiol stimulation of MCF-7 cell proliferation at 3x10E-7M; very weak; assay type: functional, cell-based; conditions: Homo sapiens; outline: as §1
[9] = system: MCF7; assay: Effect on 10e-9 M estradiol stimulation of MCF-7 cell proliferation at 10e-8 M; assay type: functional, cell-based; conditions: Homo sapiens, filed as agonist
[10] = system: MCF7; assay: Effect on 10e-9 M estradiol stimulation of MCF-7 cell proliferation at 3x10E-8M; Agonistic; assay type: functional, cell-based; conditions: Homo sapiens, filed as agonist
[11] = system: MCF7; assay: Effect on 10e-9 M estradiol stimulation of MCF-7 cell proliferation at 3x10E-7M;weak agonistic; assay type: functional, cell-based; conditions: Homo sapiens, filed as partial agonist; outline: as §1

## CC[C@H](c1ccc(O)cc1)[C@@H](CCCCN1CC1)c1ccc(O)cc1
[1]
  Irreversible binding: Time-dependent effect
[2]
  Activity: Partial antagonist

## CC[C@H](c1ccc(O)cc1)[C@@H](CSCCN1CC1)c1ccc(O)cc1
[3]
  Irreversible binding: inactive
[4]
  Activity: Agonist

## CC[C@H](c1ccc(O)cc1)[C@@H](C(=O)OCCN1CC1)c1ccc(O)cc1
[5]
  Irreversible binding: Partially active
[6]
  Activity: Agonist

## CC[C@H](c1ccc(O)cc1)[C@@H](CSCCCN(C)C)c1ccc(O)cc1
[7]
  Activity: Agonist

## CC[C@H](c1ccc(O)cc1)[C@@H](CCCCN1CCNCC1)c1ccc(O)cc1
[8]
  Activity: inactive

## CC[C@H](c1ccc(O)cc1)[C@@H](C(=O)OCCCN1CC1)c1ccc(O)cc1
[5]
  Irreversible binding: Partially active
[6]
  Activity: Agonist

## CC[C@H](c1ccc(O)cc1)[C@@H](C(=O)CCCCN1CC1)c1ccc(O)cc1
[1]
  Irreversible binding: Time-dependent effect
[9]
  Activity: Agonist

## CC[C@H](c1ccc(O)cc1)[C@@H](CSCCCN1CC1)c1ccc(O)cc1
[1]
  Irreversible binding: Time-dependent effect
[10]
  Activity: Agonist

## CC[C@H](c1ccc(O)cc1)[C@@H](C(=O)N1CC1)c1ccc(O)cc1
[3]
  Irreversible binding: inactive
[6]
  Activity: Agonist

## CC[C@H](c1ccc(O)cc1)[C@@H](C(=O)CCCCN(C)C)c1ccc(O)cc1
[11]
  Activity: Partial agonist
